Results reported in PMC3858840 (Journal of molecular biology, 2013).

Legend:
CaM (calmodulin) = assay: Direct interaction between moesin-FERM and CaM; format: binding; settings: up to 10 µM moesin-FERM; 0.3 mM CaCl2; ex 340 nm
[1] = test system: TMR-CLS/POPC/POPS liposome; format: binding, human; settings: added alone, before moesin-FERM; 15% POPS/85% POPC; 0.3 mM CaCl2; 575 nm
In short: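 TMR-CLS was extruded (400-nm filter) into 15% POPS/85% POPC liposomes at 1:1000 peptide:lipid and diluted to about 5 nM in 50 mM Tris–HCl, 150 mM NaCl, 0.3 mM CaCl₂, pH 7.4. Additions carried 5 nM liposome. First 3 µM Ca/CaM, then moesin-FERM (400 nM, then 100 nM steps). TMR emission was recorded continuously at 575 nm (excitation 542 nm).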

B1: moesin-FERM: FERM domain of human moesin (residues 1–346), recombinant (protein)
chain: MPKTISVRVTTMDAELEFAIQPNTTGKQLFDQVVKTIGLREVWFFGLQYQDTKGFSTWLKLNKKVTAQDVRKESPLLFKFRAKFYPEDVSEELIQDITQRLFFLQVKEGILNDDIYCPPETAVLLASYAVQSKYGDFNKEVHKSGYLAGDKLLPQRVLEQHKLNKDQWEERIQVWHEEHRGMLREDAVLEYLKIAQDLEMYGVNYFSIKNKKGSELWLGVDALGLNIYEQNDRLTPKIGFPWSEIRNISFNDKKFVIKPIDKKAPDFVFYAPRLRINKRILALCMGNHELYMRRRKPDTIEVQQMKAQAREEKHQKQMERAMLENEKKKREMAEKEKEKIEREKEE
change in IAEDANS fluorescence emission of IAEDANS-CaM (CaM (calmodulin)): little change in the IAEDANS fluorescence emission
change in TMR fluorescence of TMR-CLS/POPS liposome on addition [1]: decrease of TMR fluorescence emission
